Results on six compounds are retold here after ChEMBL document CHEMBL1156988, “Synthesis and antibacterial studies of binaphthyl-based tripeptoids. Part 1” (2010).

Converted amounts (≈) assume the structure as drawn.

Test [1] concerns Staphylococcus aureus. In words: Antibacterial activity against vancomycin intermediate Staphylococcus aureus after 24 hrs. It is filed as functional. Put shortly: (§1)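 Broth microdilution in cation-adjusted Mueller Hinton II broth, inoculum 1 × 10^6 CFU/mL. Inoculum was added 1:1 to twofold serial compound dilutions in triplicate wells. Plates were incubated 24 h at 37 °C. MIC was taken as the lowest dilution giving complete growth inhibition. Strains: wild type ATCC 6538P, Mu50 ATCC 700699, MRSA ATCC 43300.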

In test [2] the test system is Staphylococcus aureus. The experiment in a line: Antibacterial activity against methicillin sensitive Staphylococcus aureus after 24 hrs. It is filed as functional. Put shortly:
as §1

Test [3] has as its system Staphylococcus aureus. The experiment in a line: Antibacterial activity against methicillin-resistant Staphylococcus aureus ATCC 43300 after 24 hrs. It is filed as functional. As to conditions: ATCC 43300, 24 h. Put shortly: as §1
Test [4] concerns Staphylococcus epidermidis. In words: Antibacterial activity against Staphylococcus epidermidis ATCC 700562 after 24 hrs. The test is classed as functional. The note with it: ATCC 700562, 24 h. In outline: (§2)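 Micro-broth dilution in cation-adjusted Mueller Hinton II broth, inoculum 1 × 10^6 CFU per mL, added to triplicate wells of twofold serially diluted compound. Incubated 24 h at 37 °C. MIC taken as the lowest dilution giving complete growth inhibition.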

The test system of test [5] is Enterococcus faecium. In words: Antibacterial activity against vancomycin-resistant clinical isolate Enterococcus faecium after 24 hrs. It is filed as functional.
Test [6] deals with Enterococcus faecium. The experiment in a line: Antibacterial activity against vancomycin sensitive clinical isolate Enterococcus faecium after 24 hrs. The test is classed as functional.
Test [7] deals with Staphylococcus aureus. The experiment in a line: Antibacterial activity against Staphylococcus aureus 6538P after 24 hrs. It is filed as functional. Put shortly: as §2
In test [8] the test system is Enterococcus faecium. The experiment in a line: Antibacterial activity against vancomycin-resistant Enterococcus faecium 243 after 24 hrs. The note with it: Enterococcus faecium, 243, 24 h.
Test [9] has as its system Enterococcus faecium. In words: Antibacterial activity against vancomycin-resistant Enterococcus faecium 449 after 24 hrs. The note with it: Enterococcus faecium, 449, 24 h.
Test [10] concerns Enterococcus faecium. In words: Antibacterial activity against vancomycin-resistant Enterococcus faecium 820 after 24 hrs. As to conditions: Enterococcus faecium, 820, 24 h.
For test [11], the system named is Enterococcus faecium. The experiment in a line: Antibacterial activity against vancomycin-resistant Enterococcus faecium 987 after 24 hrs. The note with it: Enterococcus faecium, 987, 24 h.
For test [12], the system named is Staphylococcus aureus. In words: Antibacterial activity against vancomycin intermediate Staphylococcus aureus after overnight incubation. The test is classed as functional. Put shortly:
(§3)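 Strains were grown in Luria Broth. Overnight stationary-phase cultures were diluted 1:1000 into fresh medium with twofold compound dilutions, highest typically 128 µg/ml, in 96-well plates. Incubated overnight at 37 °C. MIC recorded as the […].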

For test [13], the system named is Staphylococcus aureus. The experiment in a line: Antibacterial activity against Staphylococcus aureus 6538P after overnight incubation. The test is classed as functional. As to conditions: Staphylococcus aureus, 6538P; read-out: MIC. In outline: as §3
In test [14] the test system is Staphylococcus epidermidis. The experiment in a line: Antibacterial activity against Staphylococcus epidermidis ATCC 700562 after overnight incubation. The test is classed as functional.
The test system of test [15] is Enterococcus faecium. In words: Antibacterial activity against vancomycin-resistant Enterococcus faecium 243 after overnight incubation. As to conditions: Enterococcus faecium, 243; read-out: MIC.
The subject of test [16] is Enterococcus faecium. In words: Antibacterial activity against vancomycin-resistant Enterococcus faecium 449 after overnight incubation. The note with it: Enterococcus faecium, 449; read-out: MIC.
Test [17] deals with Enterococcus faecium. In words: Antibacterial activity against vancomycin-resistant Enterococcus faecium 820 after overnight incubation. The note with it: Enterococcus faecium, 820; read-out: MIC.
Test [18] deals with Enterococcus faecium. The experiment in a line: Antibacterial activity against vancomycin-resistant Enterococcus faecium 987 after overnight incubation. The note with it: Enterococcus faecium, 987; read-out: MIC.

Take `CC(C)CCOc1ccc2ccccc2c1-c1c(OCC(=O)N[C@H](CCCCN)C(=O)N[C@@H](CCCNC(=N)N)C(=O)N[C@H](CC(C)C)C(=O)OCc2ccccc2)ccc2ccccc12.Cl.Cl`: the MIC (as a rule, the smallest concentration in the dilution series that meets the test's criterion for growth inhibition) is 6 µg/mL in the test on Staphylococcus aureus [1]; 6 µg/mL in the test with Staphylococcus aureus [2]; 6 µg/mL in the test with Staphylococcus aureus [3]; 3 µg/mL in [4]; 2 µg/mL with Enterococcus faecium [5]; 16 µg/mL in the test on Enterococcus faecium [6]. For the same compound, the minimum inhibitory concentration (MIC) turned out to be 3.9 µg/mL with Staphylococcus aureus [7]; 15.6 µg/mL in the test with Enterococcus faecium [8]; 15.6 µg/mL against Enterococcus faecium [9]; 7.8 µg/mL against Enterococcus faecium [10]; 15.6 µg/mL against Enterococcus faecium [11].
As to `CC(C)CCOC(=O)[C@H](CC(C)C)NC(=O)[C@@H](CCCNC(=N)N)NC(=O)[C@@H](CCCCN)NC(=O)COc1ccc2ccccc2c1-c1c(OCCC(C)C)ccc2ccccc12.Cl.Cl`, the MIC in the test with Staphylococcus aureus [12] (read-out: MIC) is 4 µg/mL.
`CNC(=N)NCCC[C@@H](NC(=O)[C@@H](CCCCN)NC(=O)COc1ccc2ccccc2c1-c1c(OCCC(C)C)ccc2ccccc12)C(=O)N[C@@H](CC(C)C)C(=O)OCc1ccccc1.Cl.Cl`: the minimum inhibitory concentration (MIC) amounted to 3.13 µg/mL in the test with Staphylococcus aureus [13]; 3.13 µg/mL in [14]; 25 µg/mL in the test on Enterococcus faecium [15]; 25 µg/mL in the test on Enterococcus faecium [16]; 25 µg/mL in the test with Enterococcus faecium [17]; 25 µg/mL with Enterococcus faecium [18].
For the compound `CN[C@H](CC(C)C)C(=O)N[C@H]1C(=O)N[C@@H](CC(N)=O)C(=O)N[C@H]2C(=O)N[C@H]3C(=O)N[C@H](C(=O)N[C@H](C(=O)O)c4cc(O)cc(O)c4-c4cc3ccc4O)[C@H](O)c3ccc(c(Cl)c3)Oc3cc2cc(c3O[C@@H]2O[C@H](CO)[C@@H](O)[C@H](O)[C@H]2O[C@H]2C[C@](C)(N)[C@H](O)[C@H](C)O2)Oc2ccc(cc2Cl)[C@H]1O` [VANCOMYCIN], the MIC with Staphylococcus aureus [13] was 1.56 µg/mL (≈ 1.08 µM); in [14], 3.13 µg/mL (≈ 2.16 µM); against Staphylococcus aureus [12], 6 µg/mL (≈ 4.14 µM); in the test on Enterococcus faecium [15], 1.56 µg/mL (≈ 1.08 µM); in the test with Enterococcus faecium [16], above 25 µg/mL; in the test with Enterococcus faecium [17], above 25 µg/mL. In addition, the MIC in the test on Enterococcus faecium [18] is 3.13 µg/mL (≈ 2.16 µM).
With `CC(C)CCOc1ccc2ccccc2c1-c1c(OCC(=O)N[C@H](CCCCN)C(=O)N[C@H](CCCNC(=N)N)C(=O)N[C@@H](CC(C)C)c2ncc(Cc3ccccc3)o2)ccc2ccccc12.Cl.Cl`, the MIC in the test on Staphylococcus aureus [12] (read-out: MIC) worked out at 4 µg/mL.
`CC(C)CCOc1ccc2ccccc2c1-c1c(OCC(=O)N[C@H](CCCNC(=N)N)C(=O)N[C@H](CCCNC(=N)N)C(=O)N[C@@H](CC(C)C)C(=O)OCc2ccccc2)ccc2ccccc12.Cl.Cl`: the MIC with Staphylococcus aureus [13] was found to be 1.95 µg/mL; in [14], 19.5 µg/mL; in the test on Enterococcus faecium [15] it was 62.5 µg/mL; in the test with Enterococcus faecium [16], 31.3 µg/mL; with Enterococcus faecium [17], 15.6 µg/mL; with Enterococcus faecium [18], 31.3 µg/mL.
